Bioassay records as filed in PubChem BioAssay.
In the library only some 2.6% were active in any assay of this set; here they are far more common.
E-selectin induc: E-selectin induction in HUVECs, primary screen, imaging, HUVEC, immunofluorescence imaging, single point; P16581; normalized: neutral wells 0, TNF-alpha wells 100; activation, % at 7.58 µM; 0.37% of 260,000 active; AID 686992, 2013;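 active = mean E-selectin-positive cell signal at least 10% of the positive control, reached in at least 60% of replicates, without over 20% cell loss; inconclusive = no rule given, readout overlaps actives, possibly toxicity-flagged; inactive = the rest, including those meeting only one limit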
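assay system = HUVEC, human umbilical vein endothelial cells | input = 3,000 HUVEC seeded per well | medium = EGM-2 growth medium on 0.1% gelatin-coated wells | dosing = one compound dose added by pin transfer | signal = immunofluorescence imaging | read-out basis = % PE-positive cells | control set = TNF-alpha, DMSO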
Ecoli rRNA inh: reduced GFP signal of wild-type E. coli, primary screen, bacterial rRNA inhibitor project, GFP/RFP fluorescence, OD600, single point; E. coli WT GFP vs humanized-ribosome RFP mutants, 24 h; hits give low values; DMSO median 0, no signal -100; GFP signal change (wild-type ribosome), % (test concentration not listed); 1.6% of 350,000 active;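 active = significant combined selectivity score with lowered wild-type GFP, culture density cut under 30%, mutant RFP and density less affected; inactive = any of these conditions unmet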
INS-1E GSIS act: GLuc luminescence reporter in INS-1E cells, primary screen for activators of glucose-dependent secretion of insulin; INS-1E GLuc reporter insulin secretion, 2-3 h; 0.61% of 370,000 active; activation, % at 16.6 µM; AID 743287, 2014;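 active = lowest replicate activation of at least 40%, so every replicate reaches that level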;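 also: 0% = median of neutral control wells and 100% = median of IBMX positive control wells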
RAD52 inh: RAD52 DNA annealing inhibitors, primary screen, biochemical, FRET, single point, set 2; 0.46% of 360,000 active; recombinant RAD52 DNA annealing, FRET fluorescence; inhibition, % at 18.7 µM;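 active = every replicate showing at least 50% inhibition; inconclusive = mean inhibition at least 50% but not in every replicate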
RAD54 inh: inhibitors of human RAD54 branch migration, primary screen, biochemical, fluorescence, single point; RAD54 Holliday junction branch migration, FAM/BHQ fluorescence; inhibition, % at 10.4 µM; 0.14% of 360,000 active; AID 602329, 2012;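 active = mean normalized replicate activity at least 40 and at least half of replicates scoring 40 or more; inconclusive = only one of the two criteria met; inactive = mean below 40 and under half of replicates reaching 40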;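 also: 0% = median of neutral control wells and 100% = median of positive control wells; inhibitors cause a drop in the FAM fluorescence signal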
MLL AF4-AF9 inh: inhibitors of AF4 peptide binding to AF9, primary screen, biochemical, AlphaScreen, biotin-AF4 peptide, FLAG-AF9, single point | 0.47% of 350,000 active | inhibition, % at 10 µM | Protein AF-9 (Homo sapiens), P42568;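 active = every replicate reaching a set inhibition limit, whatever the replicate mean, cut at about 25% in these data; inconclusive = mean inhibition reaches that limit but some replicates miss it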;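 also: 0% = plate neutral control median and 100% = total signal loss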
Target sequence (P42568 whole entry, looked up): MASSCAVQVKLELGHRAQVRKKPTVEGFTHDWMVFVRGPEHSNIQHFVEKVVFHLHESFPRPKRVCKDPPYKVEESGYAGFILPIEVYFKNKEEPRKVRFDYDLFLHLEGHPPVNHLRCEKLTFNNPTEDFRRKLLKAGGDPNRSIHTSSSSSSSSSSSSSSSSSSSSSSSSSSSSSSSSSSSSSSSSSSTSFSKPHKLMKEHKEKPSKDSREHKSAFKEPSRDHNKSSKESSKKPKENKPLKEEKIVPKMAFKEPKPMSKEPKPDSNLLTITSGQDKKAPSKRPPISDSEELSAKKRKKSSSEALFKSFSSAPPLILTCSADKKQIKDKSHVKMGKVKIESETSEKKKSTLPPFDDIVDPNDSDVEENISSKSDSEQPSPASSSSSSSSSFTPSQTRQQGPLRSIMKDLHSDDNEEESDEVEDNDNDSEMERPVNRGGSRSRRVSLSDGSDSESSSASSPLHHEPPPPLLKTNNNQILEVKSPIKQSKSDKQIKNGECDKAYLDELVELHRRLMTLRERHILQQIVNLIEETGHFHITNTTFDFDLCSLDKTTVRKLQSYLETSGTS
* = called active by the depositor; ? = inconclusive; nt = no result shown.

SMILES	E-selectin induc	Ecoli rRNA inh	INS-1E GSIS act	RAD52 inh	RAD54 inh	MLL AF4-AF9 inh
c1ccc2c(c1)CCc1ccccc1C2=C1CCNCC1	0	-36*	15	-10	nt	1
CCOC(=O)Cn1c(=N)n(CCOc2ccc(Br)cc2)c2ccccc21	0	-48*	-1	9	1	nt
C[C@@H]1CN([C@@H](C)CO)S(=O)(=O)c2ccc(C3=CCCC3)cc2O[C@H]1CN(C)S(=O)(=O)c1ccc(F)cc1	0	1	-4	-9	0	-1
O=S(=O)(c1ccccc1)N1C[C@@H]2[C@H](c3ccccc31)[C@@H](CO)N2Cc1ccccc1	0	-18	-1	-39	-9	2
O=C1NC(=O)/C(=C\c2ccc(Cl)cc2Cl)N1	0	-19*	0	-38	-2	-2
CN(C)C(=S)Nc1ccc([N+](=O)[O-])cc1	nt	nt	68*	nt	nt	nt
O=C([C@@H]1[C@@H](CO)[C@@H]2Cn3c(ccc(C4=CCCC4)c3=O)[C@@H]2N1CC1CC1)N1CCCCC1	0	-2	-1	-22	0	2
Cc1ccc(NS(=O)(=O)c2ccc3c(c2)NC(=O)CCS3)c(C)c1	nt	-33*	-10	-12	-7	-5
Cc1noc(C)c1NC(=O)Nc1ccc2c(c1)C(=O)N([C@H](C)CO)C[C@@H](C)[C@@H](CN(C)C(=O)Nc1ccccc1)OCCCC[C@@H](C)O2	0	-1	13	2	-4	-1
O=C(Nc1ccc2c(c1)OCO2)c1ccc(Cl)c(S(=O)(=O)N2CCOCC2)c1	nt	-3	7	-8	0	5
CS(=O)(=O)Nc1ccc2c(c1)[C@H]1C[C@@H](CC(=O)NCc3ccc(Oc4ccccc4)cc3)O[C@H](CO)[C@H]1O2	0	1	-6	7	-12	1
Cc1cc(C(F)F)n2ncc(C(=O)NCc3ccc(F)cc3)c2n1	0	5	44*	-1	nt	-6
COc1ccc(S(=O)(=O)N(C)C[C@@H]2OCCCC[C@H](C)Oc3ccc(NC(=O)C4CCCCC4)cc3C(=O)N([C@H](C)CO)C[C@H]2C)cc1	0	-1	-1	-8	-10	-1
CC1CCC(NC(=O)CCN2C(=O)C3CC=CCC3C2=O)CC1 (centres undefined)	-1	4	16	6	3	0
O=C(N/N=C/c1ccc(N2CCOCC2)cc1)c1ccc(NS(=O)(=O)c2cccs2)cc1	0	-6	-4	-227	-9	1
CCCn1c(CCC(=O)O)nc2cc(S(=O)(=O)N3CCCC3)ccc21	nt	3	-13	-7	-10	-3
COc1cccc(-n2c(=O)n(Cc3ccccc3)c(=O)c3[nH]cnc32)c1C	0	-5	76*	-17	-3	-1
COc1ccc(C2CC(=O)C(c3ccc(C)cc3)=CN2Cc2ccccc2)cc1 (centres undefined)	0	-1	159*	-6	nt	nt
Cc1cc(C)nc(NC(=O)c2ccc(COc3ccccc3Cl)cc2)c1	nt	-24*	-13	-7	-4	-1
C[C@@H]1CN([C@H](C)CO)S(=O)(=O)c2ccc(C3=CCCC3)cc2O[C@H]1CN(C)Cc1ccccn1	0	-33	16	-6	-18	-10
Nc1ccccc1SC(CC(=O)c1ccccc1)c1cccc([N+](=O)[O-])c1 (centres undefined)	-1	-24*	-17	-9	1	3
COc1ccc(S(=O)(=O)Nc2cccc3c2O[C@H](CN(C)C(=O)Nc2cccc4ccccc24)[C@@H](C)CN([C@@H](C)CO)C3=O)cc1	-7	1	-8	nt	nt	nt
C[C@@H](NC(=O)C[C@H]1C=C[C@H](NC(=O)C2CC2)[C@H](CO)O1)c1ccccc1	0	3	-2	11	-4	0
Cc1ccc(-c2nc(NCc3ccco3)c3ccccc3n2)cc1	nt	-51	1	-80	nt	-4
CCOc1ccc(CNC(=O)CS(=O)(=O)Cc2nc(-c3ccc(OC)cc3)oc2C)cc1	1	-1	-12	-12	2	48*
SMILES	E-selectin induc	Ecoli rRNA inh	INS-1E GSIS act	RAD52 inh	RAD54 inh	MLL AF4-AF9 inh
COc1cccc(-c2cnc3cccnn23)c1	0	1	25	-7	1	-3
CC(C)CC(=O)Nc1cccc(-c2nc3ncccc3o2)c1	0	2	41*	-20	0	-3
C[C@H]1CN([C@@H](C)CO)C(=O)c2cccc(NC(=O)Nc3ccc4c(c3)OCO4)c2O[C@@H]1CN(C)S(=O)(=O)c1ccc(F)cc1	22	-5	15	-13	-4	7
CO[C@H]1CC[C@H]2CCN(C)C(=O)[C@H](C)[C@H](OC)CN(C)C(=O)c3cccc(C#N)c3OC[C@H]1O2	0	3	-7	-8	-2	-2
OC1(c2ccccc2F)CCN(Cc2nnnn2Cc2ccc(F)cc2)CC1	0	-21*	6	-8	2	-3
CCc1nn2cc(C(=O)c3cc(Cl)ccc3O)cnc2c1-c1ccc(F)cc1	0	-18*	-8	-5	nt	-18
C[C@H](CO)N1C[C@H](C)[C@@H](CN(C)Cc2ccccn2)Oc2ncc(C#CC(C)(C)O)cc2C1=O	0	4	10	-8	-2	-4
CCC(=O)N1C[C@@H](C)[C@H](OC)CN(C)C(=O)c2ccc(NC(=O)c3ccc(OC)cc3)cc2OC[C@H]1C	0	3	10	3	-3	0
CS(=O)(=O)N1CCN(c2ccnc3cc(Cl)ccc23)CC1	nt	-16	-1	-14	1	-1
CN(c1ncnc(N)c1[N+](=O)[O-])C1CCCCC1	nt	3	41*	-10	0	-1
C/C=C/c1ccccc1[C@H]1[C@@H](C#N)N(c2ncc(CC)s2)[C@@H]1CO	0	-6	-3	65*	nt	3
O=C1/C(=C/c2cccs2)SC(=S)N1c1cccc(O)c1	52*	-5	-8	-19	nt	1
NCC[C@H]1CC[C@H](NC(=O)CCN2CCCCC2)[C@@H](CO)O1	0	0	12	-11	-8	28*
Cc1cccc(C(=O)NCC(=O)OCC(=O)c2cc(C)n(CC3CCCO3)c2C)c1 (centres undefined)	2	-6	-15	-16	nt	2
C[C@H](CO)N1C[C@H](C)[C@H](CN(C)C(=O)Nc2ccc3c(c2)OCO3)Oc2c(NS(=O)(=O)c3ccc(Cl)cc3)cccc2C1=O	50*	-12	-13	-17	-1	2
